High-throughput results deposited in PubChem by several laboratories.
Arbovirus anti = blocks arbovirus infection; arbovirus infection cell-based antiviral screen; inhibition, % at 10 µM; 200,000 tested, 0.37% active; AID 1251; in the data active = inhibition above about 30%
ABCG2 inh = inhibitors of human ABCG2 transporter, ABCB1 counter-screen | inhibition, % at 6.6 µM | Q9UNQ0 | 190,000 tested, 0.1% active | IgMXP3 cells, JC-1 efflux, flow cytometry;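 active = inhibition above 80%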;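 also: 0% = DMSO and 100% = nicardipine control wells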
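test system = two drug-resistant human cell lines, ABCG2 and ABCB1 | amount = 3 million cells/mL final, two lines in 1:1 ratio | reagent = JC-1 transporter substrate | doses = one concentration, 6.6 µM final | incubation = 10 min at 25 °C | signal = flow cytometric JC-1 green MFI at 530 nm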
ABCB1 block = blocks JC-1 efflux by human ABCB1 transporter; 190,000 tested, 0.067% active; AID 1326; inhibition, % at 6.6 µM; P08183; CCRF-Adr cells, flow cytometry; in the data active = inhibition above about 40%;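 also: 0% = vehicle and 100% = reference inhibitor; higher value means more JC-1 retained so stronger ABCB1 efflux block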
Mdm2 ligase inh = inhibitors of human Mdm2 E3 ubiquitin ligase; 210,000 tested, 0.11% active; cell-based MDM2 ubiquitination luciferase reporter, 2 h; 0 = plate control, 100 = twice control, blank-subtracted; Q00987; signal enhancement, % at 5 µM;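 active = signal enhancement of 30% or more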;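 also: luminescence tracks abundance of the self-degrading MDM2-luciferase fusion protein; higher signal means inhibition of MDM2 E3 ligase activity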
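Buffer or medium: Cells held in DMEM | Assay system: Stable mammalian line carrying autodegrading MDM2–luciferase fusion reporter | Quantity: 2000 cells/well | Times: 4 h settle plus 2 h compound, 37 °C | Doses: One concentration, 5 µM, with 0.2% DMSO | Technique: Luminescence with SteadyLite reagent, 15 min at room temperature | Benchmarks: Plate controls and plate blanks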
Rad51 HR inh = Rad51 (human) homologous recombination inhibition | hRad51 DNA strand exchange, fluorescence dequenching | inhibition, % at 10 µM | 200,000 tested, 0.085% active | Q06609 | AID 1385;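 active = inhibition above 40% at the single screening dose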;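 also: 0% = DMSO control wells and 100% = blanks with heterologous ssDNA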
Target sequence (Q06609 whole entry, looked up): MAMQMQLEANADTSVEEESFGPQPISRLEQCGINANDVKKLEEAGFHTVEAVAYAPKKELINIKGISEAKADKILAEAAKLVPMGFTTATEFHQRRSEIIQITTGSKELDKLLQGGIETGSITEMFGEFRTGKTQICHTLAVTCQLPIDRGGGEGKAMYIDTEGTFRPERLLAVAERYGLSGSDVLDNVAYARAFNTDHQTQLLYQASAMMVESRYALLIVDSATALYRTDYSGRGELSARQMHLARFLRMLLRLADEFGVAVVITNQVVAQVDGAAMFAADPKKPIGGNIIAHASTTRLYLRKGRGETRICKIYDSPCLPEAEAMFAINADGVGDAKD
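Test system: preformed human Rad51 ssDNA filaments; also added: Donor/quencher-labelled 47-bp dsDNA substrate; doses: 10 µM final, single point; times: 37 °C 15-min filament assembly, 30-min compound preincubation, 15-min exchange; detection: FRET fluorescence dequenching, excitation 485 nm, emission 520 nm; read-out basis: Fluorescence-based percent inhibition, control- and blank-normalised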
Numbers without * were called inactive; . = no result given. The list is not random: actives were taken first. Their share in the collection is about 0.62%.

SMILES | Arbovirus anti | ABCG2 inh | ABCB1 block | Mdm2 ligase inh | Rad51 HR inh
Cc1ccc(C(=O)NCC(=O)N/N=C/c2sccc2C)cc1[N+](=O)[O-] | -7.1 | 2.3 | 0.2 | -9.6 | -0.8
NC(=O)/C(=N\OC(=O)c1ccco1)c1nc(-c2ccc(Br)cc2)cs1 | 44.3* | 6.6 | 0.8 | -7.0 | .
Cc1ccc(-n2c(C)cc(C=C3C(=O)CC(C)(C)CC3=O)c2C)cc1 | 8.7 | -17.8 | -0.9 | 57.4* | -2.3
CS(=O)(=O)c1ccc2nc(NC(=O)C3=NN(c4ccccc4)C(=O)CC3)sc2c1 | . | . | . | -6.1 | 16.1
CC(=O)NNc1ncnc2ccccc12 | 0.9 | 23.9 | 0.7 | -9.9 | -4.6
CCN(CC)C(=O)Cn1c(=O)c2ccccc2n2c(=S)sc(-c3cccc(C)c3)c12 | -24.3 | -1.5 | 1.2 | -9.8 | -100.3
Cc1ccc2c(c1)c(Sc1ccccc1)c(CC(=O)O)n2C | 31.0* | -4.8 | -0.1 | 1.2 | -2.8
CC(=O)N(c1nc(CCl)cs1)c1cccc(C)c1C | 5.4 | 1.0 | 0.3 | -3.1 | 19.6
O=C(O)c1ccccc1N/N=C\c1ccnc2ccccc12 | 31.2* | 5.5 | 0.7 | -64.5 | 0.8
O=C(O)c1cccc(-n2cccc2/C=C2/NC(=O)N(c3ccc(Cl)cc3)C2=O)c1 | 31.8* | -1.7 | -1.1 | -4.9 | 5.0
Cc1cc(NC(=O)CSc2nc(-c3ccccc3)nc3c2c(=O)n(C)c(=O)n3C)no1 | -1.1 | 1.4 | 0.6 | -8.3 | .
O=C(Oc1cc(Cl)cc(Cl)c1)c1cnc2n(c1=O)CCS2 | . | . | . | -7.3 | 7.4
O=C(O)c1cccc(N/N=C/c2ccc(F)c(F)c2)c1 | 2.2 | -1.7 | -0.4 | -59.4 | 9.7
CC1CCCC(C)N1S(=O)(=O)c1ccc(NC(=O)CCn2cnc3ccccc3c2=O)cc1 (configuration not stated) | 4.9 | 2.7 | 0.7 | -77.0 | 126.2*
O=C(CSc1ccc(F)cc1)Nc1ccc(C2SCCS2)cc1 | . | . | . | -14.2 | 3.1
COC(=O)c1ccccc1NC(=O)CSc1nnc(-c2cccnc2)n1N | -5.5 | 12.9 | 0.5 | 17.9 | 44.1*
c1ccc(-c2csc3ncnc(NCCCN4CCOCC4)c23)cc1 | 43.0* | 10.5 | 1.6 | -11.5 | -7.9
CCCC(=O)Nc1cccc(NC(=O)c2ccc([N+](=O)[O-])cc2Cl)c1 | 45.1* | 33.9 | 1.0 | 4.7 | 0.1
CCN1C(=O)/C(=C/C=C2/Sc3ccccc3N2CCO)SC1=S | -12.6 | -10.3 | -1.7 | -16.5 | -6.1
CCC(NC(=O)Nc1cc(C)on1)(C(F)(F)F)C(F)(F)F | . | . | . | -15.3 | -3.5
CC(=O)c1sc(Nc2nc3cc4c(cc3s2)OCO4)nc1C | -2.8 | -6.3 | -0.7 | -12.5 | 32.1
O=[N+]([O-])c1ccc(-c2c(O)c3ccccc3c3nc4ccccc4nc23)cc1 | 31.6* | 0.7 | 0.3 | -11.6 | 18.0
Cc1ccc(Nc2nc(N)c([N+](=O)[O-])c(N3CCOCC3)n2)cc1C | 51.2* | 59.6 | 2.5 | -7.1 | -1.5
Cc1cc(O)c(C=O)c2c1C(=O)Oc1c(CO)c(O)c3c(c1O2)C(O)OC3=O (configuration not stated) | 0.5 | -1.8 | -0.7 | 3.2 | 65.9*
Cc1cc(O)ccc1N=Cc1c(C(F)(F)F)[nH][nH]c1=O | -16.8 | 8.5 | 0.1 | -3.4 | 23.9
SMILES | Arbovirus anti | ABCG2 inh | ABCB1 block | Mdm2 ligase inh | Rad51 HR inh
NS(=O)(=O)c1ccc(CNS(=O)(=O)c2cccc3nonc23)cc1 | . | . | . | 6.7 | 19.7
CCN(CC)Cc1cc(C(=O)O)c(C)o1 | 3.1 | 23.0 | 0.2 | 31.6* | -2.5
C(=N\Nc1nc(-c2ccccc2)cs1)/c1ccncc1 | 15.4 | 2.1 | 0.2 | -1.7 | -4.5
CCSc1nnc(NC(=O)c2ccccc2)s1 | 8.0 | 9.3 | 0.3 | -18.3 | .
Cc1ccc2nc(-c3ccc(Br)o3)oc(=O)c2c1 | 37.3* | 3.9 | 0.3 | -13.2 | -0.9
COC(=O)c1ccc2c(=O)n(CCCCCC(=O)NCCNC(C)=O)c(=O)[nH]c2c1 | -4.1 | -0.2 | -0.1 | -10.2 | .
N#Cc1c(Cc2cccc3ccccc23)nn(CCO)c1N | . | . | . | . | -1.9
CSC1=NCCN1CCOc1ccccc1 | -2.5 | -0.9 | -0.1 | -3.6 | 0.2
